# Assay results pooled from the literature.
# Target: Mitogen-activated protein kinase kinase kinase 15 (MAP3K15, Homo sapiens, UniProt Q6ZN16)
# Residues used in one study (Q6ZN16 1-1313): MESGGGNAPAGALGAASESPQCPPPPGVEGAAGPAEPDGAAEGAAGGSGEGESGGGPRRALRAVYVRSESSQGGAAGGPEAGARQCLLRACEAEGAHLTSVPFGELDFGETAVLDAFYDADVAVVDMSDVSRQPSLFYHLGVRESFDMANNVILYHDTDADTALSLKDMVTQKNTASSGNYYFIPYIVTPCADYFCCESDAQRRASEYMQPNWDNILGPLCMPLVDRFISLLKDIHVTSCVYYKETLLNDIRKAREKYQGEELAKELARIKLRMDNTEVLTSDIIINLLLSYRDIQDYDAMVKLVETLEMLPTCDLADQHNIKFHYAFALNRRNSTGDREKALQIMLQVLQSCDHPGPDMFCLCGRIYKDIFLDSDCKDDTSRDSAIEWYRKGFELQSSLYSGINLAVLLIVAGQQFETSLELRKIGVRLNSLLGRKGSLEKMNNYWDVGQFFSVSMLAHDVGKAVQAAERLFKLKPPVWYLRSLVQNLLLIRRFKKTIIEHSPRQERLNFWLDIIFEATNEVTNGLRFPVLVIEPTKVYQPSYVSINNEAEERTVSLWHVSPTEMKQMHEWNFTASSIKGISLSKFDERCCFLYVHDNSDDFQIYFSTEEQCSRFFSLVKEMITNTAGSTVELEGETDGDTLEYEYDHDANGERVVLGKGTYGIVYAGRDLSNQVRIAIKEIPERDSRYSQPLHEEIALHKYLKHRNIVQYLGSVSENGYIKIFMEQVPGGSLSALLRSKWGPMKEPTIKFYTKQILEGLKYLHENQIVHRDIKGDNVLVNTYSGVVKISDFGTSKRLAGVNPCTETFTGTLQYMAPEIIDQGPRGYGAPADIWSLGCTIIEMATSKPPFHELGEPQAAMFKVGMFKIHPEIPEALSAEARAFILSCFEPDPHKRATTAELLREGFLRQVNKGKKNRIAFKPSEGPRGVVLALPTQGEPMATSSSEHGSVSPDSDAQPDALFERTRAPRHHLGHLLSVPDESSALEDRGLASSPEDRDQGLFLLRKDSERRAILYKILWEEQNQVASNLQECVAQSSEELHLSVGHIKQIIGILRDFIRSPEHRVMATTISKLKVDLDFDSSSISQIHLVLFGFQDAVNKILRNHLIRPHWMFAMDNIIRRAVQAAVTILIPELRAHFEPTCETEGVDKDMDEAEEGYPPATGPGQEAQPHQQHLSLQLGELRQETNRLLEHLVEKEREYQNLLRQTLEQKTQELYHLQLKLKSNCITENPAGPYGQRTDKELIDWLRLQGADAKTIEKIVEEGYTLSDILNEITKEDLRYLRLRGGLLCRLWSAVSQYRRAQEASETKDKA
Compound,assay,setting,remaining binding [%]
C[C@@H]1CCN(c2nccc(-c3cnn4ncccc34)n2)C1,binding,1 µM,100
Cn1nc(C(F)(F)F)cc1-c1cnc(N2CCc3cc(S(=O)(=O)Nc4c(F)cc(Cl)cc4F)cc(N4CCCC4=O)c32)nc1,"cell-free assay, competition with immobilised ligand",1 µM,81
F[C@@H]1CCN(c2nccc(-c3cnn4ncccc34)n2)C1,binding,1 µM,100
c1cncc(-c2cccc(Nc3nccc(NC4CCCCC4)n3)c2)c1,"binding, competition with immobilised ligand",10 µM,77
N[C@H]1CCN(c2nccc(-c3cnn4ncccc34)n2)C1,binding,1 µM,83
CNC(=O)[C@@H]1CC[C@@H](n2c(-c3ccc4cnccc4c3)nc3ccc(C(=O)NCc4cccc(C(N)=O)c4)cc32)C1,"binding, competition with immobilised ligand",1 µM,99
COc1ncc2cc3ccccc3nc2c1C#N,"cell-free assay, competition with immobilised ligand",5 µM,95
O=C(c1ccc(Nc2ncc(Cl)c(-c3cc4ccccc4s3)n2)cc1)N1CCC(N2CCCC2)CC1,"binding, competition with immobilised ligand",1 µM,55
COc1cnc(Nc2cccc(S(N)(=O)=O)c2)nc1N1CCN(c2ccccc2)C(=O)C1,"binding, competition with immobilised ligand",1 µM,69
Nc1ncc2c(n1)-c1c([nH]c3ccc(C#CC4CC4)cc13)CCCC2,"binding, competition with immobilised ligand",1 µM,73
CCCOc1ccc([C@@H]2[C@@H](C(=O)O)[C@H](c3ccc4c(c3)OCO4)CN2CC(=O)Nc2c(CC)cccc2CC)cc1,"cell-free assay, competition with immobilised ligand",1 µM,99
CN(C)c1nccc(-c2cnc3ncccn23)n1,binding,1 µM,100
Cn1cc(Cl)c2c(Oc3c(F)cc(Nc4cc(Cl)nc(N)n4)cc3F)ccnc21,"cell-free assay, competition with immobilised ligand",0.1 µM,84
O=C(NCC1CCOCC1)c1n[nH]cc1NC(=O)c1c(F)cccc1F,"binding, competition with immobilised ligand",1 µM,72
O=C(NCCCN1CCOCC1)c1ccc(Nc2ncc(Cl)c(-c3ccc(Cl)s3)n2)cc1,"binding, competition with immobilised ligand",1 µM,68
O=C(O)c1cc(-c2ccc(C3CCNCC3)cc2)c2ccc(-c3ccc(C(F)(F)F)cc3)cc2c1,"cell-free assay, competition with immobilised ligand",1 µM,99
CN(c1nccc(-c2cnn3ncccc23)n1)C1CC1,binding,1 µM,100
CN(C)C(=O)Cn1cc(-c2nc([C@@](C)(c3ccc(-c4cnc(N)nc4)cc3)C3CC3)no2)cn1,"cell-free assay, competition with immobilised ligand",1 µM,99
O=C(NCCCN1CCOCC1)c1ccc(Nc2nccc(-c3cc4ccccc4s3)n2)cc1,"binding, competition with immobilised ligand",1 µM,56
c1cnn2ncc(-c3ccnc(N4CCC45COC5)n3)c2c1,binding,1 µM,68
O=c1nc(-c2ccccn2)sc2ccccc12,"binding, competition with immobilised ligand",1 µM,100
